Results published in ChEMBL document CHEMBL3259576, “Design and Evaluation of ω-Hydroxy Fatty Acids Containing α-GalCer Analogues for CD1d-Mediated NKT Cell Activation” (ACS Med Chem Lett, 2014).
Calls of active or inactive are those of the source.

Columns and labels:
[1] = organism: Mus musculus; test: Stimulation of mouse CD1d-mediated IFN-gamma production in C57BL/6 mouse splenocytes measured at 32 ng/ml after 72 hrs by ELISA; assay type: cell-based
Summary of the method: (§1)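 Mouse splenocytes were treated individually with glycolipid and cultured for 72 h. IFN-γ and IL-4 in the culture were then measured. Results are expressed as relative activity, as means ±SD of triplicates, from one representative of two independent experiments.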

[2] = test system: RBL; test: Stimulation of mouse CD1d-mediated IL-2 production in DN32.D3 hybridoma cells co-cultured with mouse CD1d transfected RBL cells measured at 32 to 500 ng/ml after 16 hrs by ELISA
[3] = organism: Mus musculus; test: Stimulation of mouse CD1d-mediated IL-4 production in mouse splenocytes measured at 32 ng/ml after 72 hrs by ELISA; assay type: cell-based; summary of the method: as §1
[4] = test system: Mus musculus; test: In vivo stimulation of mouse CD1d-mediated peak IL4 production in C57BL/6 mouse serum measured at 0.5 ug, iv after 2 hrs by ELISA; assay type: functional, organism-based
[5] = test system: Mus musculus; test: In vivo stimulation of mouse CD1d-mediated peak IFN-gamma production in C57BL/6 mouse serum measured at 0.5 ug, iv after 12 hrs by ELISA; assay type: functional, organism-based

Measured: Activity

CCCCCCCCCCCCCC[C@@H](O)[C@@H](O)[C@H](CO[C@H]1O[C@H](CO)[C@H](O)[C@H](O)[C@H]1O)NC(=O)CCCCCCCCCCCO
active: [1] | [2] | [3]

CCCCCCCCCCCCCC[C@@H](O)[C@@H](O)[C@H](CO[C@H]1O[C@H](CO)[C@H](O)[C@H](O)[C@H]1O)NC(=O)CCCCCCCCCCCCCCCO
active: [1] | [3]

CCCCCCCCCCCCCC[C@@H](O)[C@@H](O)[C@H](CO[C@H]1O[C@H](CO)[C@H](O)[C@H](O)[C@H]1O)NC(=O)CCCCCCCCCC
active: [1] | [2] | [3]

CCCCCCCCCCCCCC[C@@H](O)[C@@H](O)[C@H](CO[C@H]1O[C@H](CO)[C@H](O)[C@H](O)[C@H]1O)NC(=O)CCCCCCCCCCO
active: [4] | [1] | [2] | [3] | [5]

CCCCCCCCCCCCCC[C@@H](O)[C@@H](O)[C@H](CO[C@H]1O[C@H](CO)[C@H](O)[C@H](O)[C@H]1O)NC(=O)CCCCCCCCCCC
active: [1] | [2] | [3]

CCCCCCCCCCCCCCCCCCCCCCCCCC(=O)N[C@@H](CO[C@H]1O[C@H](CO)[C@H](O)[C@H](O)[C@H]1O)[C@H](O)[C@H](O)CCCCCCCCCCCCCC
active: [4] | [1] | [2] | [3] | [5]
